Data taken from ChEMBL document CHEMBL3525971 (Drug Metab Dispos, 2011).

Experiments:
[1] = AUC (0 to 6 hrs) in castrated pig plasma withdrawn from portal vein at 0.2 mg/kg, iv by UPLC-tandem mass spectrometry; format: ADME, organism-based, Sus scrofa; design: time < 6 hr, dose 0.2 mg/kg, route intravenous; details: male
Procedure, shortened: (§1)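 Where ketoconazole was co-dosed, it was given at 10 mg/kg at the same jejunal site 20 min before. Plasma protein-precipitated with acetonitrile and analysed by UPLC-MS/MS (finasteride-d9). AUC0-6h, Cmax and t1/2 (ln2/λz) were derived by non- or compartmental analysis.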

[2] = Apparent half-life of the terminal disposition phase in castrated pig plasma withdrawn from femoral vein at 0.2 mg/kg, iv by UPLC-tandem mass spectrometry; format: ADME, organism-based, Sus scrofa; design: dose 0.2 mg/kg, route intravenous; details: male, read-out: t1/2 lambda z (converted); procedure, shortened: as §1
[3] = Biliary excretion in castrated pig assessed as fraction of the dose excreted at 0.8 mg/kg administered as intrajejunal dose measured during 6 hrs sampling by UPLC-tandem mass spectrometry; format: ADME, organism-based, Sus scrofa; design: dose 0.8 mg/kg; details: male, bile, read-out: Drug excretion
[4] = Biliary excretion in castrated pig assessed as fraction of the dose excreted at 0.2 mg/kg, iv measured during 6 hrs sampling by UPLC-tandem mass spectrometry; format: ADME, organism-based, Sus scrofa; design: dose 0.2 mg/kg, route intravenous; details: male, bile, read-out: Drug excretion
[5] = Apparent biliary clearance in castrated pig at 0.8 mg/kg administered as intrajejunal dose by UPLC-tandem mass spectrometry; format: ADME, organism-based, Sus scrofa, Bile; design: dose 0.8 mg/kg; details: in vivo, other
[6] = AUC (0 to 6 hrs) in castrated pig plasma withdrawn from femoral vein at 0.8 mg/kg administered as intrajejunal dose by UPLC-tandem mass spectrometry; format: ADME, organism-based, Sus scrofa; design: time < 6 hr, dose 0.8 mg/kg; details: male; procedure, shortened: as §1
[7] = AUC (0 to 6 hrs) in castrated pig plasma withdrawn from hepatic vein at 0.8 mg/kg administered as intrajejunal dose 20 mins after ketoconazole administration by UPLC-tandem mass spectrometry; format: ADME, organism-based, Sus scrofa; design: time < 6 hr, dose 0.8 mg/kg; details: male; procedure, shortened: as §1
[8] = Cmax in castrated pig plasma withdrawn from hepatic vein at 0.8 mg/kg administered as intrajejunal dose 20 mins after ketoconazole administration by UPLC-tandem mass spectrometry; format: ADME, organism-based, Sus scrofa; design: dose 0.8 mg/kg; details: male; procedure, shortened: as §1
[9] = Tmax in castrated pig plasma withdrawn from femoral vein at 0.8 mg/kg administered as intrajejunal dose by UPLC-tandem mass spectrometry; format: ADME, organism-based, Sus scrofa; design: dose 0.8 mg/kg; details: male
Procedure, shortened: (§2)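 Portal, hepatic and femoral vein plasma sampled over 6 h and assayed by UPLC-MS/MS. Tmax read directly from the profiles. Terminal t1/2 calculated as ln2/λz by non- or compartmental analysis; values below LLOQ after Cmax excluded.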

[10] = Tmax in castrated pig plasma withdrawn from portal vein at 0.8 mg/kg administered as intrajejunal dose 20 mins after ketoconazole administration by UPLC-tandem mass spectrometry; format: ADME, organism-based, Sus scrofa; design: dose 0.8 mg/kg; details: male; procedure, shortened: as §2
[11] = AUC (0 to 6 hrs) in castrated pig bile at 0.8 mg/kg administered as intrajejunal dose by UPLC-tandem mass spectrometry; format: ADME, organism-based, Sus scrofa; design: time < 6 hr, dose 0.8 mg/kg; details: male
[12] = AUC (0 to 6 hrs) in castrated pig bile at 0.2 mg/kg, iv by UPLC-tandem mass spectrometry; format: ADME, organism-based, Sus scrofa; design: time < 6 hr, dose 0.2 mg/kg, route intravenous; details: male
[13] = Cmax in castrated pig bile at 0.8 mg/kg administered as intrajejunal dose by UPLC-tandem mass spectrometry; format: ADME, organism-based, Sus scrofa; design: dose 0.8 mg/kg; details: male
[14] = Cmax in castrated pig bile at 0.2 mg/kg, iv by UPLC-tandem mass spectrometry; format: ADME, organism-based, Sus scrofa; design: dose 0.2 mg/kg, route intravenous; details: male
[15] = Ratio of AUC in bile to plasma withdrawn from portal vein in castrated pig at 0.8 mg/kg administered as intrajejunal dose 20 mins after ketoconazole administration by UPLC-tandem mass spectrometry; format: ADME, organism-based, Sus scrofa; design: dose 0.8 mg/kg; details: male, read-out: Ratio AUC
Procedure, shortened: (§3)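 Bile collected 0-6 h and weighed; portal and hepatic vein plasma sampled. UPLC-MS/MS quantification against finasteride-d9 in SRM mode. Bile/plasma AUC ratio calculated per vein.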

[16] = Ratio of AUC in bile to plasma withdrawn from hepatic vein in castrated pig at 0.8 mg/kg administered as intrajejunal dose 20 mins after ketoconazole administration by UPLC-tandem mass spectrometry; format: ADME, organism-based, Sus scrofa; design: dose 0.8 mg/kg; details: male, read-out: Ratio AUC; procedure, shortened: as §3
[17] = Drug excretion in castrated pig urine assessed as unchanged drug level at 0.8 mg/kg administered as intrajejunal dose measured during 6 hrs sampling by UPLC-tandem mass spectrometry; format: ADME, organism-based, Sus scrofa; design: dose 0.8 mg/kg; details: in vivo, other
[18] = Drug excretion in castrated pig urine assessed as unchanged drug level at 0.8 mg/kg administered as intrajejunal dose 20 mins after ketoconazole administration measured during 6 hrs sampling by UPLC-tandem mass spectrometry; format: ADME, organism-based, Sus scrofa; design: dose 0.8 mg/kg; details: in vivo, other
[19] = Drug excretion in castrated pig urine assessed as fraction of the dose excreted at 0.8 mg/kg administered as intrajejunal dose 20 mins after ketoconazole administration measured during 6 hrs sampling by UPLC-tandem mass spectrometry; format: ADME, organism-based, Sus scrofa; design: dose 0.8 mg/kg; details: male, read-out: Drug excretion
[20] = Drug excretion in castrated pig urine assessed as fraction of the dose excreted at 0.2 mg/kg, iv measured during 6 hrs sampling by UPLC-tandem mass spectrometry; format: ADME, organism-based, Sus scrofa; design: dose 0.2 mg/kg, route intravenous; details: male, read-out: Drug excretion
[21] = Renal clearance in castrated pig at 0.2 mg/kg, iv by UPLC-tandem mass spectrometry; format: ADME, organism-based, Sus scrofa, Kidney; design: dose 0.2 mg/kg, route intravenous; details: male, in vivo
Procedure, shortened: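 Urine collected 0-360 min into a closed bag, weighed and frozen at -20°C. […] Doses: iv 0.2 mg/kg bolus via central vein catheter (n=3), or ij 0.8 mg/kg alone or 20 min after ij ketoconazole 10 mg/kg (n=5). Renal clearance derived from the amount excreted in urine over 0-6 h.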

[22] = AUC (0 to 6 hrs) in castrated pig plasma withdrawn from portal vein at 0.8 mg/kg administered as intrajejunal dose by UPLC-tandem mass spectrometry; format: ADME, organism-based, Sus scrofa; design: time < 6 hr, dose 0.8 mg/kg; details: male; procedure, shortened: as §1
[23] = Fraction unbound in pig plasma; format: ADME, cell-free, Sus scrofa
Procedure, shortened: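 Femoral-vein plasma drawn at 30 and 300 min. […] Unbound and total plasma concentrations measured by HPLC-UV at 210 nm after precipitation and solid-phase extraction, with testosterone as internal standard. Calibration range 0.003-1 µM; fraction unbound taken as Cu/Cp.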

[24] = system: Plasma; assay: Drug metabolism in castrated pig plasma withdrawn from femoral vein assessed as omega-hydroxy finasteride metabolite formation by UPLC-tandem mass spectrometry; format: ADME, cell-free, Sus scrofa
Procedure, shortened: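 Plasma sampled 0-6 h from portal, hepatic and femoral veins. Analysed by acetonitrile precipitation with finasteride-d9 internal standard, then UPLC-MS/MS in SRM mode, m/z 389.41 → 271.94 for the ω-hydroxy metabolite.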

[25] = Drug excretion in castrated pig bile assessed as omega-hydroxy finasteride metabolite formation by UPLC-tandem mass spectrometry; format: ADME, tissue-based, Sus scrofa
[26] = Tmax in castrated pig plasma withdrawn from femoral vein at 0.8 mg/kg administered as intrajejunal dose 20 mins after ketoconazole administration by UPLC-tandem mass spectrometry; format: ADME, organism-based, Sus scrofa; design: dose 0.8 mg/kg; details: male; procedure, shortened: as §2
[27] = Terminal half life in castrated pig plasma withdrawn from hepatic vein at 0.8 mg/kg administered as intrajejunal dose by UPLC-tandem mass spectrometry; format: ADME, organism-based, Sus scrofa; design: dose 0.8 mg/kg; details: male, read-out: beta t1/2 (converted); procedure, shortened: as §2
[28] = Terminal half life in castrated pig plasma withdrawn from portal vein at 0.8 mg/kg administered as intrajejunal dose 20 mins after ketoconazole administration by UPLC-tandem mass spectrometry; format: ADME, organism-based, Sus scrofa; design: dose 0.8 mg/kg; details: male, read-out: beta t1/2 (converted); procedure, shortened: as §2
[29] = system: Sus scrofa; assay: Absorption rate constant in castrated pig plasma withdrawn from femoral vein at 0.8 mg/kg administered as intrajejunal dose by UPLC-tandem mass spectrometry; format: ADME, organism-based; design: dose 0.8 mg/kg; details: in vivo, other
[30] = system: Sus scrofa; assay: Absorption rate constant in castrated pig plasma withdrawn from femoral vein at 0.8 mg/kg administered as intrajejunal dose 20 mins after ketoconazole administration by UPLC-tandem mass spectrometry; format: ADME, organism-based; design: dose 0.8 mg/kg; details: in vivo, other
[31] = Biliary excretion in castrated pig assessed as unchanged drug level at 0.8 mg/kg administered as intrajejunal dose 20 mins after ketoconazole administration measured during 6 hrs sampling by UPLC-tandem mass spectrometry; format: ADME, organism-based, Sus scrofa, Bile; design: dose 0.8 mg/kg; details: in vivo, other
[32] = Biliary excretion in castrated pig assessed as unchanged drug level at 0.2 mg/kg, iv measured during 6 hrs sampling by UPLC-tandem mass spectrometry; format: ADME, organism-based, Sus scrofa, Bile; design: dose 0.2 mg/kg, route intravenous; details: in vivo

- AUC(0-t) at 6 h [1]: 1.2 µM·h
- half-life [2]: 3.4 h
- dose excreted at 6 h [3]: 0.09%
- dose excreted at 6 h [4]: 0.19%
- CL(app) [5]: 13 mL/day/kg
- AUC(0-t) at 6 h [6]: 1.7 µM·h
- AUC(0-t) at 6 h [7]: 4.1 µM·h
- Cmax [8]: 1400 nM
- Tmax [9]: 0.9 h
- Tmax [10]: 0.3 h
- AUC(0-t) at 6 h [11]: 2.5 µM·h
- AUC(0-t) at 6 h [12]: 1.1 µM·h
- Cmax [13]: 1300 nM
- Cmax [14]: 500 nM
- Kp at 20 min [15]: 0.7
- Kp at 20 min [16]: 6
- dose excreted [19]: 0.08%
- dose excreted at 6 h [20]: 0.12%
- CL renal [21]: 14.4 mL/day/kg
- AUC(0-t) at 6 h [22]: 2.9 µM·h
- fraction unbound [23]: 0.17
- Drug metabolism [24]: metabolite_not_detected
- Drug excretion [25]: metabolite_not_detected
- Tmax [26]: 1.5 h
- half-life [27]: 1.7 h
- half-life [28]: 3.9 h
- ka [29]: 6 h⁻¹
- ka [30]: 3 h⁻¹
SMILES: CC(C)(C)NC(=O)[C@H]1CC[C@H]2[C@@H]3CC[C@H]4NC(=O)C=C[C@]4(C)[C@H]3CC[C@]12C [FINASTERIDE]
- Ae [17]: 0.01 µmol
- Ae [18]: 0.04 µmol
- Ae [31]: 0.09 µmol
- Ae [32]: 0.032 µmol
